We go through eight compounds from ChEMBL document CHEMBL1124652, “Resolved 6,7,8,9-tetrahydro-N,N-dimethyl-3H-benz[e]indol-8-amine: central dopamine and serotonin receptor stimulating properties” (J Med Chem, 1989).

For experiment [1], the system named is Rattus norvegicus. Put plainly: Effect on Dopa accumulation upon subcutaneous administration in the corpus striatum of rat brain. The conditions noted are these: sc. It is filed as functional.
Experiment [2] concerns Rattus norvegicus. As to the kind of experiment: Effect on Dopa accumulation upon subcutaneous administration in the limbic system of rat brain. It is filed as functional. Particulars: sc.
Experiment [3] concerns Rattus norvegicus. Put plainly: Effect of compound on 5-Hydroxy tryptamine accumulation upon subcutaneous administration in the corpus striatum of rat brain. The conditions noted are these: sc. Type of experiment: functional.
Experiment [4] relates to Rattus norvegicus. Put plainly: Effect of compound on 5-Hydroxy tryptamine accumulation upon subcutaneous administration in the hemisphere of rat brain. It is filed as functional. Particulars: sc.
Experiment [5] concerns the target T1, D(1A) dopamine receptor (Rattus norvegicus, UniProt P18901). As to the kind of experiment: In vitro binding activity against dopamine receptor D1 from homogenized rat brain, using [3H]SCH-23390 as the radioligand. The procedure, abridged:
(§1)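 Rat striatal membranes prepared in 50 mM potassium phosphate pH 7.4 and centrifuged at 25000g. Incubated with 0.2 nM [3H]SCH 23390 (1 mg original tissue) for 60 min at 30 °C, then separated by rapid filtration. Specific binding defined with 1 μM cis-(Z)-flupentixol.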

Experiment [6] deals with Rattus norvegicus. Put plainly: Effect on Dopa accumulation upon subcutaneous administration in the hemispheres of rat brain (partial response). It is filed as functional. Particulars: sc.
The test system of experiment [7] is Rattus norvegicus. Put plainly: Effect on motor activity in rats at a dose of 2 uM/Kg. Type of experiment: functional.
Experiment [8] relates to Rattus norvegicus. Put plainly: Effect of compound on 5-Hydroxy tryptamine accumulation upon subcutaneous administration in the limbic system of rat brain. Type of experiment: functional. The conditions noted are these: sc.
Experiment [9] has as its target T2, D(2) dopamine receptor (Rattus norvegicus, UniProt P61169). As to the kind of experiment: In vitro binding activity against Dopamine receptor D2 from homogenized rat brain, using [3H]spiperone as the radioligand. The procedure, abridged: (§2)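 Rat striatal membranes in 50 mM potassium phosphate buffer (pH 7.4 at 25 °C), pellets homogenized in 1300 volumes. Incubated with 0.5 nM [3H]spiperone (3 mg original tissue) for 10 min at 37 °C, then terminated by rapid vacuum filtration and counted by liquid scintillation. Nonspecific binding defined with 10 μM 6,7-ADTN; specific binding 70-80% of total.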

The target of experiment [10] is T1, D(1A) dopamine receptor. Put plainly: In vitro binding activity against dopamine D1 receptor from homogenized rat brain, using [3H]SCH-23390 as the radioligand. A digest of the protocol: as §1
Experiment [11] has as its system Rattus norvegicus. Put plainly: Effect of compound on 5-Hydroxy transaminase accumulation upon subcutaneous administration in the corpus striatum of rat brain. Type of experiment: functional. The conditions noted are these: sc. A digest of the protocol: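 Male Sprague-Dawley rats (200-300 g) received the compound subcutaneously at 5 mL/kg in neutral-pH solution, at four to six dose levels up to 50 μmol/kg (n = 4 per dose). 5-HTP in the corpus striatum was measured by HPLC with electrochemical detection. A separate dose-response curve per substance and brain area gave ED50 values.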

Experiment [12] concerns Rattus norvegicus. Put plainly: Effect of compound on 5-Hydroxy transaminase accumulation upon subcutaneous administration in the limbic system of rat brain. Type of experiment: functional. Particulars: sc. The procedure, abridged: (§3)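 Male Sprague-Dawley rats (200-300 g) were dosed subcutaneously at 5 mL/kg with neutral-pH solutions. Dose-response curves used four to six dose levels (n = 4) per substance and per brain area, up to 50 μmol/kg. 5-HTP was measured in dissected brain regions by HPLC with electrochemical detection, and ED50 values were derived from the curves.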

For experiment [13], the species on record is Rattus norvegicus. Put plainly: […]. It is filed as functional, organism-based. The conditions noted are these: Striatum.
Experiment [14] concerns Rattus norvegicus. Put plainly: Effect on Dopa accumulation upon subcutaneous administration in the limbic system of rat brain; I - inactive at highest dose (50 umol/kg). Type of experiment: functional, organism-based.
Experiment [15] deals with Rattus norvegicus. As to the kind of experiment: Effect on Dopa accumulation upon subcutaneous administration in the hemispheres of rat brain; I - inactive at highest dose (50 umol/kg). It is filed as functional, organism-based.
The test system of experiment [16] is Rattus norvegicus. Put plainly: Effect of compound on 5-Hydroxy transaminase accumulation upon subcutaneous administration in the hemisphere of rat brain. It is filed as functional. The conditions noted are these: sc. A digest of the protocol:
as §3

The target of experiment [17] is T1, D(1A) dopamine receptor. Put plainly: In vitro binding activity against Dopamine receptor D1 from homogenized rat brain, using [3H]SCH-23390 as the radioligand. A digest of the protocol:
as §1

For experiment [18], the target named is T2, D(2) dopamine receptor. As to the kind of experiment: In vitro binding activity against dopamine receptor D2 from homogenized rat brain, using [3H]spiperone as the radioligand. The procedure, abridged: as §2
The target in experiment [19] is T3, 5-hydroxytryptamine receptor 1A (Rattus norvegicus, UniProt P19327).
T3 sequence (P19327 whole entry): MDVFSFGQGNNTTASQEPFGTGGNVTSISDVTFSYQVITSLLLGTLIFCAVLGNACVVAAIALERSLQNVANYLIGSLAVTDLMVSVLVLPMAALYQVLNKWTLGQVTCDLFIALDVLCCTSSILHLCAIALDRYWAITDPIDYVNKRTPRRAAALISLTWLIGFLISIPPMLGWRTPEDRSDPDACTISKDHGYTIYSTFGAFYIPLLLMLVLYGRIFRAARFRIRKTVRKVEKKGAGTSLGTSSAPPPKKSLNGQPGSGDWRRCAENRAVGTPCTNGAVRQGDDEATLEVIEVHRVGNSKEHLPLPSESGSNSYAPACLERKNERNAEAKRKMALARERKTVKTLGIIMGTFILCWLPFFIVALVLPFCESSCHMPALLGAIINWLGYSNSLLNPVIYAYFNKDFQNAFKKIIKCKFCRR
As to the kind of experiment: In vitro binding activity against 5-hydroxytryptamine 1A receptor from homogenized rat brain, using [3H]-8-OH-DPAT as the radioligand. The procedure, abridged: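 Whole rat brain minus brainstem and cerebellum, homogenized in 50 mM Tris pH 8.0 with 120 mM NaCl, 4 mM CaCl2 and 4 mM MgCl2. Membranes preincubated 10 min at 37 °C, then resuspended with 10 μM pargyline. Incubated in triplicate with 1 nM [3H]-8-OH-DPAT (0.1% ascorbic acid) for 15 min at 37 °C, then filtered. Nonspecific binding defined with 10 μM 5-HT. IC50 from semilog linear regression.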

In experiment [20] the test system is Rattus norvegicus. Put plainly: Effect of compound on 5-Hydroxy tryptamine accumulation upon subcutaneous administration in the hemisphere of rat brain (partial response). It is filed as functional. Particulars: sc.
Experiment [21] has as its system Rattus norvegicus. As to the kind of experiment: Effect on motor activity in rats at a dose of 4 uM/Kg. It is filed as functional.
Experiment [22] concerns Rattus norvegicus. As to the kind of experiment: Effect on motor activity in rats at a dose of 12.5 uM/Kg. Type of experiment: functional.
Experiment [23] deals with Rattus norvegicus. As to the kind of experiment: Effect on Dopa accumulation upon subcutaneous administration in the hemispheres of rat brain. It is filed as functional. Particulars: sc.
Experiment [24] relates to Rattus norvegicus. As to the kind of experiment: Effect of compound on 5-Hydroxy transaminase accumulation upon subcutaneous administration in the hemisphere of rat brain; I - inactive at highest dose (50 umol/kg). It is filed as functional, organism-based.
Experiment [25] concerns Rattus norvegicus. As to the kind of experiment: Effect of compound on 5-Hydroxy transaminase accumulation upon subcutaneous administration in the limbic system of rat brain; I - inactive at highest dose (50 umol/kg). Type of experiment: functional, organism-based.
For experiment [26], the system named is Rattus norvegicus. Put plainly: Effect of compound on 5-Hydroxy transaminase accumulation upon subcutaneous administration in the corpus striatum of rat brain; I - inactive at highest dose (50 umol/kg). Type of experiment: functional, organism-based.

pIC50: −log10 of the molar value. The source made the active and inactive calls. No cut-off for these calls is given here.

T1 sequence (P18901 whole entry): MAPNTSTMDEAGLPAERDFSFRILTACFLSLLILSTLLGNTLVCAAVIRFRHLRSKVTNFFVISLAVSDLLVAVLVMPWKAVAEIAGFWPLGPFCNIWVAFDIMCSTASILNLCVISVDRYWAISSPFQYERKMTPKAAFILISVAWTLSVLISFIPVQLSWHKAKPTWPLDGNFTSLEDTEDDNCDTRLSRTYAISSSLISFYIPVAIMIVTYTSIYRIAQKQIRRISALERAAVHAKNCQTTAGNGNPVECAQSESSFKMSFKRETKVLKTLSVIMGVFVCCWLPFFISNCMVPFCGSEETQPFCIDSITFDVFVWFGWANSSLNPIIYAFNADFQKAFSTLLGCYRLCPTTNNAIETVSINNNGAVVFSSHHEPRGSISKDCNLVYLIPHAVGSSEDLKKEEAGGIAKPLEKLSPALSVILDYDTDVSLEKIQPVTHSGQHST
T2 sequence (P61169 whole entry): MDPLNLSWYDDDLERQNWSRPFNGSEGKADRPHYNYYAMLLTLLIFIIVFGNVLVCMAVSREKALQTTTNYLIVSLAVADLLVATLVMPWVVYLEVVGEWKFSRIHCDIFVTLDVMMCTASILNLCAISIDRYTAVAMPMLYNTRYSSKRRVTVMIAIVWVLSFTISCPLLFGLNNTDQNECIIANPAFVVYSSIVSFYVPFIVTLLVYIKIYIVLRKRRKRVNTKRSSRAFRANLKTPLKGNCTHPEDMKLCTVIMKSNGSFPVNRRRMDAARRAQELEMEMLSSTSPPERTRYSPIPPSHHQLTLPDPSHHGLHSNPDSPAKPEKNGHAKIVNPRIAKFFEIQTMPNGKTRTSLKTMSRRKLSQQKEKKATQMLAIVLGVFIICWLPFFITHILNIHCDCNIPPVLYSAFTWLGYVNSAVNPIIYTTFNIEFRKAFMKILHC

In the case of `CN(C)[C@@H]1CCc2ccc3[nH]ccc3c2C1`, the ED50 with Rattus norvegicus [1] was found to be 0.4 µmol/kg; in the experiment with Rattus norvegicus [2] it was 0.3 µmol/kg; in the experiment with Rattus norvegicus [3], 0.1 µmol/kg; in the experiment with Rattus norvegicus [4], 0.4 µmol/kg; in the experiment on Rattus norvegicus [6] it was 2 µmol/kg; in the experiment on Rattus norvegicus [8], 0.4 µmol/kg. Moreover, on D(1A) dopamine receptor [5], the pIC50 is 4.69. The Motor activity with Rattus norvegicus [7] is given as 130 accumulated counts 30min-1.
In the case of `CCCN(CCC)C1CCc2cccc(O)c2C1` (racemic) [8-OH-DPAT], the pIC50 at D(2) dopamine receptor [9] is 5.24; at D(1A) dopamine receptor [10], below 4.00.
For the compound `CCCN(CCC)[C@H]1CCc2cccc(O)c2C1`, the ED50 in the experiment on Rattus norvegicus [11] is 0.065 µmol/kg; with Rattus norvegicus [12], 0.061 µmol/kg; in the experiment on Rattus norvegicus [16], 0.077 µmol/kg. The ED50 result in the experiment listed under Rattus norvegicus [13], in the experiment with Rattus norvegicus [14] and with Rattus norvegicus [15] was “inactive” in each case.
`CCN(CC)C(=O)N[C@H]1C[C@@H]2c3cccc4[nH]cc(c34)C[C@H]2N(C)C1` [TERGURIDE]: the values for the pIC50 (at D(1A) dopamine receptor [17]; at D(2) dopamine receptor [18]; in [19]) were 7.16, 8.40 and 7.60, respectively.
Consider `CN(C)C1CCc2ccc3[nH]ccc3c2C1` (racemic), for which the ED50 in the experiment with Rattus norvegicus [1] came to 0.4 µmol/kg; in the experiment with Rattus norvegicus [2] it was 0.3 µmol/kg; in the experiment on Rattus norvegicus [3], 0.2 µmol/kg; in the experiment with Rattus norvegicus [20] it was 0.4 µmol/kg; in the experiment with Rattus norvegicus [6] it was 4 µmol/kg; with Rattus norvegicus [8], 0.3 µmol/kg. This compound gave a pIC50 at D(1A) dopamine receptor [5] of 4.71. For the same compound, the Motor activity in the experiment with Rattus norvegicus [21] was 90 accumulated counts 30min-1.
With `CN(C)[C@H]1CCc2ccc3[nH]ccc3c2C1`, the ED50 is 8 µmol/kg in the experiment on Rattus norvegicus [1]; 4.2 µmol/kg in the experiment on Rattus norvegicus [2]; 3.7 µmol/kg in the experiment with Rattus norvegicus [3]; 3.7 µmol/kg in the experiment on Rattus norvegicus [4]; 10 µmol/kg in the experiment with Rattus norvegicus [23]; 3.7 µmol/kg in the experiment on Rattus norvegicus [8]. The Motor activity in the experiment on Rattus norvegicus [22] is 22 accumulated counts 30min-1. At D(1A) dopamine receptor [5], this compound showed a pIC50 of 4.53.
Turning to `CCCN(CCC)[C@@H]1CCc2cccc(O)c2C1`, the ED50 in the experiment on Rattus norvegicus [11] was determined as 0.047 µmol/kg; with Rattus norvegicus [12] it was 0.036 µmol/kg; in the experiment on Rattus norvegicus [16], 0.05 µmol/kg. The ED50 result in the experiment listed under Rattus norvegicus [13], with Rattus norvegicus [14] and in the experiment with Rattus norvegicus [15] was “inactive” in each case.
On to `CCCN(CCC)[C@@H]1CCc2ccc(O)cc2C1`, for which the ED50 result in the experiment on Rattus norvegicus [15], in the experiment with Rattus norvegicus [24], in the experiment with Rattus norvegicus [25] and in the experiment on Rattus norvegicus [26] was “inactive” in each case. Besides, the figures for the median effective dose (ED50) in the experiment with Rattus norvegicus [1] and in the experiment with Rattus norvegicus [2] were 0.011 µmol/kg and 0.0095 µmol/kg, respectively.
